Assay outcomes from PubChem.
Only some compounds are listed: those with a hit (about 4.8% of all), similar ones and a draw of the others.
ALR inh: inhibitors of human ALR sulfhydryl oxidase, primary screen, biochemical, H2O2 detection, HRP-luminol luminescence, single point; FAD-linked sulfhydryl oxidase ALR (Homo sapiens), P55789; purified ALR, DTT oxidation; inhibition, % (test concentration not listed); actives 3.8% (n = 290,000); AID 485317, 2010;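 active means mean replicate inhibition above about 79%, with every replicate also reaching it, limit read from the data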
Target sequence (P55789 whole entry, looked up): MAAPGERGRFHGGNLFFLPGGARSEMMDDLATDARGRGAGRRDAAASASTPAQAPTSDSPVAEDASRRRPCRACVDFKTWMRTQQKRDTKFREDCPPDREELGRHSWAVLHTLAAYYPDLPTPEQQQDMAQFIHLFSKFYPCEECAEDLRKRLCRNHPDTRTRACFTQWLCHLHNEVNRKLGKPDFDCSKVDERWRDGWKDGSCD
UCH37 inh: inhibitors of human UCH37 deubiquitinase, primary screen, biochemical, Ub-AMC cleavage, fluorescence; Ubiquitin carboxyl-terminal hydrolase isozyme L5 (Homo sapiens), Q9Y5K5; purified proteasome/UCH37; inhibition, % (concentration not given with the values); actives 0.33% (n = 330,000);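 active means mean inhibition over replicate wells above about 20%, limit read from the data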;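 further: 0% = compound-free wells with enzyme and 100% = wells lacking proteasome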
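Material: human UCH37 enzyme supplied as purified proteasome complex / Amount: 0.15 nM proteasome as dispensed / Buffer or medium: pH 7.4 Tris-HCl (50 mM) with ovalbumin, ATP-MgCl2, DTT / Times: preincubation 30 min, reaction 25 min, room temperature / Technique: AMC fluorescence from Ub-AMC cleavage, excitation 355 nm, emission 460 nm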
Calb FLC: C. albicans growth inhibition with fluconazole, primary screen, CaCi-2 strain, Alamar Blue fluorescence. C. albicans CaCi-2 (fluconazole-resistant clinical isolate) + fluconazole, 48 h. growth inhibition, % (no concentration beside the values). actives 0.57% (n = 300,000). AID 1979, 2009;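 active means growth inhibition above about 58% in most replicates, limit read from the data, passing the limit was not always enough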;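 further: all wells also contain fluconazole at 8 µg/ml as a sub-toxic cotreatment; 0% = median of DMSO wells and 100% = median of geldanamycin control wells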
ATG4B inhibitor: ATG4B protease inhibitors, primary screen, biochemical, fluorescence, uHTS; Cysteine protease ATG4B (Homo sapiens), Q9Y4P1; actives 0.51% (n = 340,000); ATG4B cleavage of LC3-PLA2, NBD-HPC fluorescence, 1 h; inhibition, % at 8.33 µM; in the data active means inhibition above about 40%
Target sequence (Q9Y4P1 whole entry, looked up): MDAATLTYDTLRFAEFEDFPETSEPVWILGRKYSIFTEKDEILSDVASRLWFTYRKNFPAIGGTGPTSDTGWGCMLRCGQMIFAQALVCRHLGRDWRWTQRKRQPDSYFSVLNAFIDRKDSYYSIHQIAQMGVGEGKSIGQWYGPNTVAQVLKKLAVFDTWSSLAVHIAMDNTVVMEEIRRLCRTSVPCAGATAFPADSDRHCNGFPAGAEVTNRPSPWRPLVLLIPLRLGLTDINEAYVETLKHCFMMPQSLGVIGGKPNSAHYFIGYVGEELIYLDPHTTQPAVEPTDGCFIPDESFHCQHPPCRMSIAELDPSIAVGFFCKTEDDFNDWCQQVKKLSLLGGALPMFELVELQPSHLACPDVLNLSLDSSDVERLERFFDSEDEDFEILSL
NALP1 yeast inh: NALP1 inflammasome inhibitors in reconstituted yeast, colorimetric, S. cerevisiae, triplicate retest | inhibition, % at 10 µM | S. cerevisiae NALP1/ASC/caspase-1 growth, X-gal OD620, 72 h | actives 0.61% (n = 280,000) | AID 2071, 2009; in the data active means inhibition mostly above about 24%, no sharp cut-off; inactive means mostly below about 32%
NLRP3 yeast inh: NALP3 inflammasome inhibitors in reconstituted yeast, primary screen, luminescence, uHTS | Yeast reconstituted NLRP3/ASC/caspase-1, beta-gal luminescence, 24 h | inhibition, % at 10 µM | actives 0.39% (n = 330,000) | AID 2825, 2010;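 active means inhibition of 50% or more; inactive means inhibition below 50%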;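 further: plate controls were induced DMSO wells for no effect and uninduced yeast grown without galactose for full effect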
An asterisk follows results filed as active; i = inactive; ? = inconclusive; · = no result shown.

SMILES	ALR inh	UCH37 inh	Calb FLC	ATG4B inhibitor	NALP1 yeast inh	NLRP3 yeast inh
Br/C(C=NN1CCN(c2ccccc2)CC1)=C\c1ccccc1	·	4.4	·	·	·	·
COc1ccc(CCC(=O)N2CC(C)OC(C)C2)cc1 (configuration not stated)	-10.0	4.2	89.4*	6.4	8.2	5.3
CCOc1ccc(-c2nc(CSCC(=O)NC3CC3)c(C)o2)cc1	98.6*	1.6	9.0	-0.3	6.0	14.2
CN(c1ccc(C(=O)NCc2cccnc2)cc1)S(C)(=O)=O	-12.8	2.2	-1.7	-0.2	12.1	2.2
COC(=O)C(=NNc1ccccc1C)Sc1nnc(C(O)c2ccccc2)n1-c1ccccc1 (configuration not stated)	·	2.6	·	·	·	·
O=C(Nc1ccc(O)cc1)c1ccc(NC(=O)C2CCCO2)cc1 (configuration not stated)	99.0*	0.4	24.6	3.2	-5.3	10.4
COc1ccc(NS(=O)(=O)c2ccc(C)c(NC(=O)NC3CCCCC3)c2)cc1	-2.9	5.5	22.6	4.9	18.4	10.9
Cc1ccc(CCNC(=O)CS(=O)Cc2nc(-c3cccc(C)c3)oc2C)cc1 (configuration not stated)	99.4*	1.1	-4.5	-30.2	-32.7	-2.6
Cc1cccc(NC(=S)NNC(=O)c2cccc([N+](=O)[O-])c2)c1	67.8	8.5	-2.0	28.0	-32.9	39.1
O=c1cc(C(F)(F)F)nc(SCc2cccc3ccccc23)[nH]1	18.9	5.4	0.7	35.6	2.3	20.3
COCCNC(=O)/C(C#N)=C/c1cc(Br)c(O)c(OC)c1	82.9*	·	-5.7	-10.2	10.4	16.6
CCOc1ccc(CC(=O)NN=Cc2cccnc2)cc1OCC	·	-0.2	·	·	·	·
CCOC(=O)C(=NO)C(C)=NNC(=O)C(=O)Nc1cc(Cl)ccc1Cl	·	4.3	·	·	·	·
O=C(NN=Cc1ccc2c(c1)OCO2)C(=O)Nc1ccccc1	·	-0.1	·	·	·	·
COc1ccc(NC2CCCN(C(=O)CCCn3cncn3)C2)cc1 (configuration not stated)	98.9*	·	0.9	·	10.3	13.0
O=C(CN1C(=O)S/C(=C\C=C\c2ccccc2)C1=O)Nc1ccc(C(=O)O)cc1	98.4*	15.8	0.4	2.6	16.8	-9.0
Cc1ccc(Nc2c(-c3ccc(N4CCOCC4)cc3)nc3ncccn23)cc1C	94.0*	-28.7	-7.0	13.3	28.5	18.9
O=C(Nc1ccc2c(c1)OCCO2)N1CCN(c2ccccc2)CC1	90.5*	0.2	17.2	3.6	4.1	24.3
O=[N+]([O-])c1cccc(C=Nn2c(C3CCCCC3)n[nH]c2=S)c1	·	2.2	·	·	·	·
COc1ccc(-n2c(SCC(N)=O)nc3sc4c(c3c2=O)CCN(C)C4)cc1	-5.6	-2.3	4.1	-11.1	-2.8	17.9
CCOC(=O)c1c(NC(=O)CSc2nc3ccccc3o2)sc(C)c1C	3.4	3.3	-11.8	2.7	11.1	15.6
O=c1c2ccccc2nc(-c2ccccc2Cl)n1O	-2.4	-2.0	18.1	0.4	-20.8	2.5
CCC(=NNc1ccccc1)c1cnnc(-c2ccccc2)n1	·	8.0	·	·	·	·
COc1ccc(OC)c(C2C(C#N)=C(N)Oc3cc(N)ccc32)c1 (configuration not stated)	98.9*	-0.4	?	-8.2	16.9	4.9
COc1ccc(N2CCN(C(=O)C3(S(=O)(=O)c4ccc(C)cc4)CC3)CC2)cc1	85.7*	3.5	-0.8	-6.0	-1.8	14.9
SMILES	ALR inh	UCH37 inh	Calb FLC	ATG4B inhibitor	NALP1 yeast inh	NLRP3 yeast inh
CC(NC(=O)c1ccco1)C(c1cccs1)N1CCN(c2ccccc2)CC1 (configuration not stated)	98.3*	-0.4	-9.3	1.6	·	10.6
CCc1ccc(OCC(=O)NN=C(C)c2ccc(O)cc2O)cc1	·	17.4	·	·	·	·
Cc1ccc(-c2cc(C(=O)NN=Cc3ccco3)[nH]n2)cc1	·	1.1	·	·	·	·
CC(=O)n1cc(C=NNC(=O)c2ccc([N+](=O)[O-])cc2)c2ccccc21	·	8.0	·	·	·	·
CCN1/C(=C2/SC(=S)N(NC(C)=O)C2=O)Sc2ccc(Cl)cc21	96.2*	2.1	7.8	-3.5	13.2	19.3
O=c1c2c3nc4ccccc4nc3n(N=Cc3ccccn3)c2ncn1-c1ccccc1	·	-15.2	·	·	·	·
NC(=O)SCC(=O)Nc1cccc(Cl)c1	99.5*	0.6	-5.7	-1.0	17.5	-11.3
O=C1C=CC(=O)N1c1ccc(OC(F)F)cc1	-11.4	-0.6	·	5.8	111.8*	·
CCC(C)NC(=O)CON=Cc1ccccc1OC(F)F (configuration not stated)	·	1.3	·	·	·	·
CN(C)c1ccc(NC(=O)CSc2nc3ccccc3c(=O)n2CC2CCCO2)cc1 (configuration not stated)	86.8*	1.4	-18.3	-1.6	2.5	15.4
Oc1ccc(Br)cc1C=NNc1nc(N2CCCCC2)nc(N2CCOCC2)n1	·	3.2	·	·	·	·
O=C(NCCO)C(=O)Nc1cc2c3c(c1)CC(=O)N3CCC2	·	3.4	-14.8	-1.6	17.6	17.3
CON=C(c1ccccc1)c1cccnc1	·	2.6	·	·	·	·
Nc1ccccc1N=Nc1ccccc1N	87.5*	0.4	14.6	-5.6	-39.9	47.7
CCCCNC(=S)N(C)N=Cc1ccc(F)cc1	·	2.9	·	·	·	·
CC(=O)N1CCC(=NNc2nc3ccccc3s2)CC1	?	-1.3	99.4*	-6.5	-5.2	11.4
Nc1ccc2nc(-c3cccs3)[nH]c2c1	98.9*	i	-18.3	0.0	6.7	23.7
O=C(NNC(=O)c1cc2ccccc2cc1O)Nc1ccccc1F	5.8	-17.9	87.1*	-4.5	0.1	-2.2
Cc1cccc(CSC2=NCCN2C(=O)c2ccc(Br)o2)c1	95.4*	5.5	0.1	-4.0	18.0	18.3
CCCc1c(C(=O)NN=Cc2cccc3ccccc23)nnn1-c1nonc1N	·	-0.3	·	·	·	·
O=C(NN=Cc1cccn1-c1ccc([N+](=O)[O-])cc1)c1cccnc1	·	11.7	·	·	·	·
CC(CC(=O)NC1CCCC1)=NNC(=O)Cc1cccs1	·	2.5	·	·	·	·
CCC(C)[C@H](NC(=O)OC(C)(C)C)C(=O)NN=Cc1ccc2cc(OC)ccc2n1 (some centres not stated)	·	-235.9	·	·	·	·
Cc1ccc(O)c(NC(=O)CCCC(=O)O)c1	82.2*	-0.1	19.8	0.7	-5.4	21.8
COc1ccc(-n2ccnc(SCC(=O)NC3CCCCC3)c2=O)cc1	98.3*	-16.3	10.0	-5.6	13.1	-1.8
CSCc1ccc(C(=O)N2CCCC(Nc3ccc4c(c3)OCCO4)C2)o1 (configuration not stated)	98.8*	1.1	-1.5	2.7	2.6	-7.3
